Assay results of several laboratories.
Lines come from different studies, so protocols differ.
Target: Muscarinic acetylcholine receptor M2 (CHRM2, Homo sapiens, UniProt P08172)
Concentration: 10 µM
One construct used (P08172 1-466): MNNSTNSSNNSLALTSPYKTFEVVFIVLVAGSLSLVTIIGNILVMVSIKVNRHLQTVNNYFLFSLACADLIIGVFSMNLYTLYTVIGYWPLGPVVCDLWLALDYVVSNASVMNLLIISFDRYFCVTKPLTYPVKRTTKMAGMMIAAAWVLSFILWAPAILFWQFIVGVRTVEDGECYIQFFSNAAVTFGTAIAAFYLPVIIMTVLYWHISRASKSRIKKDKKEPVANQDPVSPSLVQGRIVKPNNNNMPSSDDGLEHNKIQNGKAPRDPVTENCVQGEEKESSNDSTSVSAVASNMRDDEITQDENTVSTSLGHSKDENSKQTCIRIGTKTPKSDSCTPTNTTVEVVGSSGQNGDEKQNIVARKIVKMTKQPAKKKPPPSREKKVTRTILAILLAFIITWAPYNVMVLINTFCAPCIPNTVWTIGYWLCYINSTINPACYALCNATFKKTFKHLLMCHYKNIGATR

`c1ccc(C(NCCNC(c2ccccc2)c2ccccc2)c2ccccc2)cc1` has an inhibition of 45% (cell-free assay).
With `Cc1c(N2CCNCC2)nc2ccc(Br)cc2c1C(=O)NC[C@H](CCC(=O)O)c1ccccc1Cl` the inhibition was 13.8% (ligand displacement).
`Clc1ccc2c(C3CCN(CCc4c[nH]c5ccccc45)CC3)c[nH]c2c1` gave an inhibition of 15% (ligand displacement; radioligand).
With `Cn1cncc1[C@@](O)(COc1ccc(C#N)cc1-c1ccc(OC(F)(F)F)cc1)c1ccc(C#N)cc1` the inhibition was -11.9% (ligand displacement).
`C[C@H](C(=O)N[C@H]1COc2ccccc2[C@@H]1S(C)(=O)=O)c1ccc(F)cc1` gave an inhibition of 5% (cell-free assay).
The inhibition of `CC(C)N1CCC[C@H]1CNC(=O)c1cn(C2CCCC2)c(=O)c2c1c1ccccc1n2C` is reported as 1% (ligand displacement; radioligand).
With `CN1CC[C@]2(C)c3cc(OC(=O)Nc4ccccc4)ccc3N(C)[C@H]12` the inhibition was 0% (ligand displacement; radioligand).
`Nc1ncc(-c2nc(N3CCOCC3)nc(N3CCOCC3)n2)c(C(F)F)n1` gave a remaining signal of 117% (cell-free assay; radioligand).
The inhibition of `CCN(CC)CCCC[C@H](NC(=O)[C@H](CC(C)C)NC(=O)[C@H](C)NC(=O)[C@H](Cc1ccccc1)NC(=O)c1ccc(C(C)(C)C)cc1)C(=O)N[C@@H](CO)C(=O)OC` is reported as -6% (ligand displacement; radioligand).
`COCc1c(-c2cc3cc(C)cc(OC)c3s2)c2c(N)ncnn2c1CN1CCNC(=O)C1` gave an inhibition of -1% (ligand displacement; radioligand).
